Laboratory results published in ChEMBL document CHEMBL4177758, “Rational Drug Design of Topically Administered Caspase 1 Inhibitors for the Treatment of Inflammatory Acne” (J Med Chem, 2018).
Values after ≈ are worked out from the molar mass of the structure shown. Active and inactive are the calls of the source. No cut-off for these calls is given here.

Legend:
Caspase-1 [1] = target: T1, Caspase-1 (Homo sapiens, UniProt P29466); assay: Inhibition of human recombinant caspase-1 using AC-WEHD-AMC as substrate at 20 times Km after 20 mins by fluorescence assay
T1 sequence (P29466 whole entry): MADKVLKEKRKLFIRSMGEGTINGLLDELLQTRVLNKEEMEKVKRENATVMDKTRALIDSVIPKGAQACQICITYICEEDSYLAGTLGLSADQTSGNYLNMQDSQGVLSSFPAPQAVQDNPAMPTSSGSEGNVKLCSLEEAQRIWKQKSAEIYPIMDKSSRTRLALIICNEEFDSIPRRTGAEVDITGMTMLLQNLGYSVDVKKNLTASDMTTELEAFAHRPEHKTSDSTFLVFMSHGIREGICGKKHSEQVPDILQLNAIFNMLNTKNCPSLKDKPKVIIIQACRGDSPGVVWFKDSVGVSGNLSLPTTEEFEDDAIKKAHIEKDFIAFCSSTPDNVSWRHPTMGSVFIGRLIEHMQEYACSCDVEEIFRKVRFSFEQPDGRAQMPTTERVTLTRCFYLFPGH
In short: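 Human recombinant caspase-1 in pH 7.4 HEPES buffer (100 mM NaCl, 0.1% CHAPS, 1 mM EDTA, 10% glycerol, 10 mM DTT) with Ac-WEHD-AMC at 200 μM final. Compounds tested at 10 000–0.04 nM in 1% DMSO. Enzyme level is set to convert under 20% of substrate in 20 min at room temperature. Free AMC read at ex 340/em 450 nm; IC50 from a four-parameter logistic fit.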

Caspase-1 [2] = target: T1, Caspase-1; assay: Inhibition of human recombinant caspase-1 using AC-WEHD-AMC as substrate at Km after 20 mins by fluorescence assay
[3] = Intrinsic clearance in NHEK cells assessed per 10^6 cells; assay type: ADME, cell-based; conditions: human
[4] = Phototoxicity in NHEK assessed as decrease in cell viability after 24 hrs in presence of UV light by neutral red uptake assay; conditions: human
In short: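 Keratinocyte neutral red uptake assay adapted from the OECD 432 3T3 NRU test. Cells are irradiated with a simulated daily UV dose of 6 J/cm², and viability is read after 24 h exposure to compound.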

[5] = Aqueous solubility of the compound in pH 7.4 buffered water after 24 hrs; assay type: physicochemical
In short: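 Semi-thermodynamic protocol: a mixture made from a 10 mM DMSO stock is diluted into pH 7.4 buffered water and stirred 24 h before the concentration is measured.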

[6] = Intrinsic clearance in human epidermal keratinocyte S9 fraction assessed per mg of protein; assay type: ADME
Caspase-1 [7] = target: T1, Caspase-1; assay: Inhibition of caspase-1 in human THP1 cells assessed as decrease in LPS-induced IL-1beta secretion after overnight incubation by sandwich immunoassay; assay type: cell-based
[8] = Solubility of the compound in PG/EtOH solution; assay type: physicochemical
[9] = Lipophilicity, log D of the compound at pH 6.5 by chromatographic method; assay type: physicochemical; conditions: buffer
In short: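 Chromatographic lipophilicity at pH 6.5, converted to ChromLogD = CHI × 0.0857 − 2.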

[10] = Chemical stability in 96% ethanol assessed as parent compound recovery at 23 degC after 3 months; assay type: physicochemical; conditions: read-out: Drug recovery
In short: (§1)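 Compounds bearing the aspartyl aldehyde warhead are held in 96% ethanol at 23 °C and assayed as percent of parent compound recovered. Readings taken after 4 weeks are projected to 12 weeks with best-fit kinetic-order equations. Tautomers and potential stereoisomers are counted as parent.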

Caspase-1 (Homo sapiens) [11] = target: T2, Caspase-1 (Homo sapiens) (UniProt P29466); assay: Reversible inhibition of human recombinant caspase-1 using AC-WEHD-AMC as substrate at 10 times IC50 preincubated for 1 hr followed by 100 fold dilution with substrate measured for 2 hrs by fluorescence assay
T2 sequence (whole entry): T1 sequence (P29466 whole entry)
In short: (§2)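 Jump dilution using the caspase-1 assay reagents. A 100X enzyme solution is preincubated 1 h with inhibitor at its IC90 (1% DMSO), then diluted 100-fold into Ac-WEHD-AMC at Km. AMC formation is recorded continuously for 2 h. The progress-curve slope is normalized to the DMSO control: about 90% indicates reversible, about 10% pseudo-irreversible.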

Caspase-1 (Homo sapiens) [12] = target: T2, Caspase-1 (Homo sapiens); assay: Pseudoirreversible inhibition of human recombinant caspase-1 using AC-WEHD-AMC as substrate at 10 times IC50 preincubated for 1 hr followed by 100 fold dilution with substrate measured for 2 hrs by fluorescence assay; in short: as §2
[13] = Chemical stability in 96% ethanol assessed as parent compound recovery at 23 degC after 84 days; assay type: physicochemical; conditions: read-out: Drug recovery; in short: as §1

IC50 (Caspase-1 [1]) [nM] | IC50 (Caspase-1 [2]; read-out: pIC50 (converted)) [nM] | solubility at 24 h [5] [µM] | IC50 (Caspase-1 [7]) [nM] | chromatographic logD [9] | SMILES | also measured
> 10000 | 1260 |  |  |  | CC(C)[C@H](NC(=O)c1ccc2ccccc2c1)c1ccc(C(=O)N[C@H]2CC(=O)OC2O)cn1 (some centres undefined) | 
 |  | 2 (≈ 1.23 µg/mL) | 200 | 4.5 | CCC(C(=O)N[C@H]1CC(=O)OC1O)n1c(=O)c(NC(=O)c2ncc(Nc3ccc4ccccc4c3)cc2C)cn(C(C)C)c1=O (some centres undefined) | CL [3]: 7.7 uL/min/10^6 cells; Activity [4]: Toxic; CL [6]: 2 uL/min/mg protein; solubility [8]: 49000 µM (≈ 30100 µg/mL); remaining at 2191.5 h [10]: 100%
 | 39.8 |  |  |  | Cc1cnc(Nc2ccc(C(=O)Nc3cn(C)c(=O)n(C(C)C(=O)N[C@H]4CC(=O)OC4O)c3=O)cc2)cn1 (some centres undefined) | 
 |  | 52 (≈ 29.7 µg/mL) | 140 | 3.2 | CC(C)n1cc(NC(=O)c2ccc(Nc3ccc4ccccc4c3)cc2)c(=O)n(CC(=O)N[C@H]2CC(=O)OC2O)c1=O (some centres undefined) | IC50 (Caspase-1 [2]; read-out: IC50): 21 nM; Activity [4]: Toxic; CL [6]: < 0.82 uL/min/mg protein; solubility [8]: 36000 µM (≈ 20600 µg/mL); remaining at 2191.5 h [10]: 82%
31.6 |  | 96 (≈ 53.7 µg/mL) | 48 | 1.9 | CC(C(=O)N[C@H]1CC(=O)OC1O)n1c(=O)c(NC(=O)c2ccc(Nc3cnc4ccccc4n3)cc2)cn(C)c1=O (some centres undefined) | IC50 (Caspase-1 [2]; read-out: IC50): 5.6 nM; solubility [8]: 890 µM (≈ 498 µg/mL)
1260 to 10000 | 1000 to 10000 |  |  |  | C[C@@H](C(=O)N[C@H]1CC(=O)OC1O)N1C(=O)NC(NC(=O)c2ccc3ccccc3c2)C1=O (some centres undefined) | 
 |  |  |  |  | CC(C)N(NC(=O)c1ccc2ccccc2c1)C(=O)[C@@H]1CCCC[C@H]1C(=O)N[C@H]1CC(=O)OC1O (some centres undefined) | reversible inhibition call (jump dilution) (Caspase-1 (Homo sapiens) [11]): Active
 |  | 8.3 (≈ 4.76 µg/mL) | 53 | 2.3 | CC(C)n1cc(NC(=O)c2ccc(Nc3cnc4ccccc4n3)cc2)c(=O)n(CC(=O)N[C@H]2CC(=O)OC2O)c1=O (some centres undefined) | IC50 (Caspase-1 [2]; read-out: IC50): 3 nM; solubility [8]: 5200 µM (≈ 2980 µg/mL)
 |  |  |  |  | C[C@@H](C(=O)N[C@H]1CC(=O)O[C@@H]1O)N1C(=O)CCC(NC(=O)c2ccc3ccccc3c2)C1=O (some centres undefined) | pseudo-irreversible inhibition (qualitative call) (Caspase-1 (Homo sapiens) [12]): Active
1260 to 10000 | 1000 to 10000 |  |  |  | C[C@@H](C(=O)N[C@H]1CC(=O)OC1O)N1C(=O)CC(NC(=O)c2ccc3ccccc3c2)C1=O (some centres undefined) | 
1580 to 10000 | 251 to 10000 |  |  |  | CC(C)N(NC(=O)c1ccc2ccccc2c1)C(=O)C1CCCC[C@H]1C(=O)N[C@H]1CC(=O)OC1O (some centres undefined) | 
 |  |  |  |  | CC(C)N(NC(=O)c1nccc2ccccc12)C(=O)[C@@H]1CCCC[C@H]1C(=O)N[C@H]1CC(=O)OC1O (some centres undefined) | reversible inhibition call (jump dilution) (Caspase-1 (Homo sapiens) [11]): Active
 |  | 87 (≈ 52.2 µg/mL) | 27 | 2.4 | CC(C)n1cc(NC(=O)c2ccc(Nc3cnc4ccccc4n3)cc2)c(=O)n(C2(C(=O)N[C@H]3CC(=O)OC3O)CC2)c1=O (some centres undefined) | IC50 (Caspase-1 [2]; read-out: IC50): 4.7 nM; solubility [8]: 25000 µM (≈ 15000 µg/mL)
> 10000 | 5010 |  |  |  | O=C1C[C@H](NC(=O)[C@@H]2C[C@@H]3CN2C(=O)[C@@H](NC(=O)c2ccc4ccccc4c2)CCCCO3)C(O)O1 (some centres undefined) | 
 |  |  |  |  | CC(C)N(NC(=O)c1cccc(Oc2ccccc2)c1)C(=O)[C@@H]1CCCC[C@H]1C(=O)N[C@H]1CC(=O)OC1O (some centres undefined) | reversible inhibition call (jump dilution) (Caspase-1 (Homo sapiens) [11]): Active
 |  | 72 (≈ 42.2 µg/mL) | 66 | 3.5 | Cc1cc(Nc2ccc3ccccc3c2)ccc1C(=O)Nc1cn(C(C)C)c(=O)n(CC(=O)N[C@H]2CC(=O)OC2O)c1=O (some centres undefined) | CL [3]: 3.9 uL/min/10^6 cells; solubility [8]: 51000 µM (≈ 29900 µg/mL); remaining at 2191.5 h [10]: 85%
 |  | 63 (≈ 39.4 µg/mL) | 360 | 3.4 | Cc1cc(Nc2ccc3ccccc3c2)ccc1C(=O)Nc1cn(C(C)C)c(=O)n(C2(C(=O)N[C@H]3CC(=O)OC(O)C3)CC2)c1=O (some centres undefined) | remaining at 2016 h [13]: 88%; Activity [4]: Non-Toxic; CL [6]: 3.5 uL/min/mg protein
 |  |  | 76 | 4 | CCC(C(=O)N[C@H]1CC(=O)OC1O)n1c(=O)c(NC(=O)c2ccc(Nc3ccc4ccccc4c3)cc2C)cn(C(C)C)c1=O (some centres undefined) | remaining at 2191.5 h [10]: 72%
 |  | 66 (≈ 39.4 µg/mL) | 23 | 3.5 | CC(C)n1cc(NC(=O)c2ccc(Nc3ccc4ccccc4c3)cc2)c(=O)n(C2(C(=O)N[C@H]3CC(=O)OC3O)CC2)c1=O (some centres undefined) | CL [3]: 2.1 uL/min/10^6 cells; CL [6]: < 0.82 uL/min/mg protein; solubility [8]: 31000 µM (≈ 18500 µg/mL); remaining at 2191.5 h [10]: 99%
1580 to 10000 | 251 to 10000 |  |  |  | CC(C)N(NC(=O)c1ccc2ccccc2c1)C(=O)C1CNC[C@H]1C(=O)N[C@H]1CC(=O)OC1O (some centres undefined) | 
 |  | 86 (≈ 50.5 µg/mL) | 50 | 2.4 | CC(C)n1cc(NC(=O)c2ccc(Nc3cnc4ccccc4n3)cc2)c(=O)n(C(C)C(=O)N[C@H]2CC(=O)OC2O)c1=O (some centres undefined) | IC50 (Caspase-1 [2]; read-out: IC50): 5.6 nM; solubility [8]: 11000 µM (≈ 6460 µg/mL)
1580 to 10000 | 251 to 10000 |  |  |  | CC(C)N(NC(=O)c1ccc2ccccc2c1)C(=O)C1CCC[C@H]1C(=O)N[C@H]1CC(=O)OC1O (some centres undefined) | 
 |  |  |  |  | C[C@@H](C(=O)N[C@H]1CC(=O)OC1O)N1C(=O)C[C@H](NC(=O)c2ccc3ccccc3c2)C1=O (some centres undefined) | pseudo-irreversible inhibition (qualitative call) (Caspase-1 (Homo sapiens) [12]): Active
 |  |  |  |  | O=C1C[C@H](NC(=O)[C@@H]2CC[C@@H]3CCCC[C@H](NC(=O)c4nccc5ccccc45)C(=O)N32)C(O)O1 (some centres undefined) | pseudo-irreversible inhibition (qualitative call) (Caspase-1 (Homo sapiens) [12]): Active
 |  | 42 (≈ 26.4 µg/mL) | 210 | 3.8 | CCC(C(=O)N[C@H]1CC(=O)OC(O)C1)n1c(=O)c(NC(=O)c2ccc(Nc3ccc4ccccc4c3)cc2C)cn(C(C)C)c1=O (some centres undefined) | CL [3]: 13 uL/min/10^6 cells; CL [6]: 2.9 uL/min/mg protein; remaining at 2191.5 h [10]: 84%
7940 | 501 |  |  |  | CC(C(=O)N[C@H]1CC(=O)OC1O)n1c(=O)c(NC(=O)c2ccc3ccccc3c2)cn(C)c1=O (some centres undefined) | reversible inhibition call (jump dilution) (Caspase-1 (Homo sapiens) [11]): Active
1260 to 10000 | 1000 to 10000 |  |  |  | C[C@@H](C(=O)N[C@H]1CC(=O)OC1O)N1C(=O)CCC(NC(=O)c2ccc3ccccc3c2)C1=O (some centres undefined) | 
100 | 15.8 |  |  |  | CC(C)[C@H](NC(=O)c1ccc2ccccc2c1)C(=O)N1C2CCC(O)(CC2)C1C(=O)N[C@H]1CC(=O)OC1O (some centres undefined) | 
 |  |  |  |  | CC(C)[C@H](NC(=O)[C@H](Cc1ccc(O)cc1)NC(=O)OCc1ccccc1)C(=O)N[C@@H](C)C(=O)N[C@@H](CC(=O)O)C(=O)CF | pseudo-irreversible inhibition (qualitative call) (Caspase-1 (Homo sapiens) [12]): Active
